This is an account of results in ChEMBL document CHEMBL1154385, “(4-Piperidinyl)-piperazine: a new platform for acetyl-CoA carboxylase inhibitors” (Bioorg Med Chem Lett, 2009).

The target of data set [1] is Acetyl-CoA carboxylase (Homo sapiens, UniProt Q13085+O00763). Nature of the data set: Inhibition of partially purified human liver ACC1/2.
Data set [2] relates to HepG2. Description: Induction of fatty acid oxidation in human HepG2 cells after 48 hrs. The class given is functional, cell-based. In short, it runs like this: (§1)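 HepG2 cells. Fatty acid synthesis read as decreased [¹⁴C] acetate incorporation into cellular lipids, reported as IC₅₀. Fatty acid oxidation read as T₂O generated in the culture medium, reported as EC₅₀.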
Data set [3] deals with Acetyl-CoA carboxylase 1 (Homo sapiens, UniProt Q13085). Nature of the data set: Inhibition of human recombinant ACC1. In short, it runs like this: (§2)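 Recombinant human ACC1 and ACC2 enzymes; activity read as inhibition of malonyl-CoA synthesis.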
Data set [4] is described as follows: Metabolic stability in human liver microsome assessed as drug remaining at 5 uM after 15 mins. As to conditions: liver microsomes, read-out: Activity. The class given is ADME. In short, it runs like this:
(§3)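 Compound at 5 µM incubated at 37 °C for 15 min with 1 mg/mL human or rat liver microsomes. Cofactors: 1.5 mM glucose-6-phosphate, 0.16 mM NADP, 1 U/mL glucose-6-phosphate dehydrogenase. Medium: 250 mM phosphate buffer, 2.4 mM MgCl₂, 69 mM KCl. Compound measured by LC–MS/MS at 0 and 15 min; % remaining reported.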
A general note: Microsomes from liver hold many membrane-bound enzymes, among them those of drug oxidation.

The target of data set [5] is Acetyl-CoA carboxylase 2 (Homo sapiens, UniProt O00763). Description: Inhibition of human recombinant ACC2. The procedure, abridged: as §2
Chain of Acetyl-CoA carboxylase 2 (O00763 whole entry): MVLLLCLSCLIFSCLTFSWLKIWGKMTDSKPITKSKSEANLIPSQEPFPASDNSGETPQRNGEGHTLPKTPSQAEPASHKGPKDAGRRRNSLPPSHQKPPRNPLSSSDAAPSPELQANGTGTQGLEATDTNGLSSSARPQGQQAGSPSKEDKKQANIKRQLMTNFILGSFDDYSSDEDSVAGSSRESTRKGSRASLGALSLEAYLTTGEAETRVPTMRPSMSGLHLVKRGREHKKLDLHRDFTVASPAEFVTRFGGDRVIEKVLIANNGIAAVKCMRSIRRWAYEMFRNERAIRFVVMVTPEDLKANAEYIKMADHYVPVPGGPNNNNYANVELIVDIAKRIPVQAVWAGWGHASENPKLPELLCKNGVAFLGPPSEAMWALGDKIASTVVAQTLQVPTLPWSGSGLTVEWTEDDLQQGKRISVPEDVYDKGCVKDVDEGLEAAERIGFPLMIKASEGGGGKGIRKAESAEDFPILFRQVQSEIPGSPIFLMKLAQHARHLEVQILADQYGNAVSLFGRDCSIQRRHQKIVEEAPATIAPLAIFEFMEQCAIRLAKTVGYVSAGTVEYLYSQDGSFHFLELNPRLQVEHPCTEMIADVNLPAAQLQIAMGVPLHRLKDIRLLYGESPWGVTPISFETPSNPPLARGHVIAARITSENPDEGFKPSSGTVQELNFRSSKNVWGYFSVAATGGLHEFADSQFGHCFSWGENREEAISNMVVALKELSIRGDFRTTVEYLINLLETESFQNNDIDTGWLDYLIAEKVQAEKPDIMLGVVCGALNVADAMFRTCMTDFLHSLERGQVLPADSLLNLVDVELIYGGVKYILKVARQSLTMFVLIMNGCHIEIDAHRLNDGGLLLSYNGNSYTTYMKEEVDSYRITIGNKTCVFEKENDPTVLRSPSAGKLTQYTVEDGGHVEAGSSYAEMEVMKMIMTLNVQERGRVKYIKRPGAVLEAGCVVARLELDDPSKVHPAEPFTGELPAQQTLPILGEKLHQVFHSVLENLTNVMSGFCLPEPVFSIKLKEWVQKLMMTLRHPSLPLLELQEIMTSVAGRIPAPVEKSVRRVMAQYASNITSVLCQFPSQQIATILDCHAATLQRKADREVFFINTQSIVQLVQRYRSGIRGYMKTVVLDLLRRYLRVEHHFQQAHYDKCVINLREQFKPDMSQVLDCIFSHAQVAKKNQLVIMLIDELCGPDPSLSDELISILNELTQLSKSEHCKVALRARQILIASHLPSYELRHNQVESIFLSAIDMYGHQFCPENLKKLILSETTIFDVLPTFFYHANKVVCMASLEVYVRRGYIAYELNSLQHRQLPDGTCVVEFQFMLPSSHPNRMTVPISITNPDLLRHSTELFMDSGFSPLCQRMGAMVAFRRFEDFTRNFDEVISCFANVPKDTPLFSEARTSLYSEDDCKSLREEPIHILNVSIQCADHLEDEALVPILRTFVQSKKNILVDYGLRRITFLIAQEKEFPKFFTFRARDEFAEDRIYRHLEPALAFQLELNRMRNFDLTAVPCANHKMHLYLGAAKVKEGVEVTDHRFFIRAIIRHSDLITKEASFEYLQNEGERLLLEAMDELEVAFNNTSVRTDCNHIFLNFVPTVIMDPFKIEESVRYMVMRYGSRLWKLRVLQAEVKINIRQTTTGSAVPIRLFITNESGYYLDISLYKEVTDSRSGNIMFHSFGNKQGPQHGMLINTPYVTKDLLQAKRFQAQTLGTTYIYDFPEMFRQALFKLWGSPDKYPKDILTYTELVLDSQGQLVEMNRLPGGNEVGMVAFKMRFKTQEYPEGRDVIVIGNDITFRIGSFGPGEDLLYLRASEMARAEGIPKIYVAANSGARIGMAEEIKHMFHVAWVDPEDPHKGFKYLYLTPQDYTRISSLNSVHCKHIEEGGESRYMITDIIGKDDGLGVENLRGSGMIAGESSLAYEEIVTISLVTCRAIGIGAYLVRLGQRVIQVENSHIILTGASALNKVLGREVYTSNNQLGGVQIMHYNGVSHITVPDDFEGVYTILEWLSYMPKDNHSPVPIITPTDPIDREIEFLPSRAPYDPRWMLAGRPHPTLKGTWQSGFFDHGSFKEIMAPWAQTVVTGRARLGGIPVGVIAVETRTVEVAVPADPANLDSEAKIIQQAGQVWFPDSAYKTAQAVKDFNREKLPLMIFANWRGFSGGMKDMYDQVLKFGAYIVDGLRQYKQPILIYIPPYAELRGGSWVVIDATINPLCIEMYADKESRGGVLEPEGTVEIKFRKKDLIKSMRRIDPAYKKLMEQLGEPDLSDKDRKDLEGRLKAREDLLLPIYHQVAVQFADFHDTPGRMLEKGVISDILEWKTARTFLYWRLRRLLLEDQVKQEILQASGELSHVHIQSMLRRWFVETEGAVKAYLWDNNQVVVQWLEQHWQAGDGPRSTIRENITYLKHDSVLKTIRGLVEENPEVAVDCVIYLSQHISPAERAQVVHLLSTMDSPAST
Data set [6] deals with HepG2. Description: Inhibition of fatty acid synthesis in human HepG2 cells after 48 hrs. The class given is functional, cell-based. To be noted: for IC50: Homo sapiens, HepG2, 48 h. The procedure, abridged:
as §1

The nature of data set [7]: Tmax in Sprague-Dawley rat at 10 mg/kg, po. The class given is ADME, organism-based. On the set-up: dose 10 mg/kg, route oral. To be noted: in vivo. In short, it runs like this: (§4)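 Male Sprague-Dawley rats given a single oral dose of 10 mg/kg; plasma exposure parameters taken from the plasma profile.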
Data set [8] in a line: AUC in Sprague-Dawley rat at 10 mg/kg, po. On the set-up: dose 10 mg/kg, route oral. As to conditions: plasma. It is filed as ADME, organism-based. The procedure, abridged:
as §4

Data set [9] in a line: Metabolic stability in rat liver microsome assessed as drug remaining at 5 uM after 15 mins. It is filed as ADME. To be noted: liver microsomes, read-out: Activity. In short, it runs like this: as §3
The nature of data set [10]: Cmax in Sprague-Dawley rat at 10 mg/kg, po. To be noted: in vivo. It is filed as ADME, organism-based. The arrangement: dose 10 mg/kg, route oral. In short, it runs like this: as §4

Consider `O=C(c1ccccc1)N1CCC(N2CCN(C(=O)c3c4ccccc4cc4ccccc34)CC2)CC1`, for which, in data set [1], the IC50 – broadly, the point on the concentration scale where inhibition reaches its midpoint – worked out at 66 nM.

`O=C(c1cc(-c2ccccc2)nc(-c2ccccc2)c1)N1CCN(C2CCN(C(=O)C3CCCCC3)CC2)CC1` had an IC50 in [1] of 244 nM.

For the compound `CC(=O)N1CCC(C(=O)N2CCC(N3CCN(C(=O)c4cc(-c5ccc(CO)cc5)nc(-c5ccc(CO)cc5)c4)CC3)CC2)CC1`, in [2], the Activity turned out to be 120%. The compound further showed an IC50 in data set [1] of 32 nM.

In data set [1], `O=C(c1ccccc1)N1CCC(C(=O)N2CCC(N3CCN(C(=O)c4cc(-c5ccccc5)nc(-c5ccccc5)c4)CC3)CC2)CC1` returned an IC50 of 290 nM.

Turning to `Cc1cc(C(=O)N2CCC(N3CCN(C(=O)c4cc(-c5ccccc5)nc(-c5ccccc5)c4)CC3)CC2)c(C)o1`, the IC50 in [1] stood at 157 nM.

As to `CC(=O)N1CCC(C(=O)N2CCC(N3CCN(C(=O)c4cc(-c5ccccc5)nc(-c5ccc(F)cc5)c4)CC3)CC2)CC1`, the IC50 in data set [1] was found to be 184 nM.

Regarding `CC(=O)N1CCC(C(=O)N2CCC(N3CCN(C(=O)c4cc(-c5cccc(C(N)=O)c5)nc(-c5cccc(C(N)=O)c5)c4)CC3)CC2)CC1`, the Activity in [2] was found to be 94%. In data set [1], this compound registered an IC50 of 73 nM.

As for `CC(=O)N1CCC(C(=O)N2CCC(N3CCN(C(=O)c4cc(-c5ccc(C(N)=O)cc5)nc(-c5ccc(C(N)=O)cc5)c4)CC3)CC2)CC1`, in data set [2], the Activity came to 135%. The same compound had an IC50 in data set [1] of 67 nM.

In turn, `Cc1cc(C(=O)N2CCC(N3CCN(C(=O)c4c5ccccc5cc5ccccc45)CC3)CC2)c(C)o1` came in with an IC50 in data set [1] of 60 nM.

As for `CC(=O)N1CCC(C(=O)N2CCC(N3CCN(C(=O)c4cc(-c5cccc(F)c5)nc(-c5cccc(F)c5)c4)CC3)CC2)CC1`, the IC50 in data set [1] came out at 131 nM.

In data set [1], `NC(=O)N1CCC(C(=O)N2CCC(N3CCN(C(=O)c4cc(-c5ccccc5)nc(-c5ccccc5)c4)CC3)CC2)CC1` came in with an IC50 of 151 nM.

Take `COCC(=O)N1CCC(C(=O)N2CCC(N3CCN(C(=O)c4cc(-c5ccccc5)nc(-c5ccccc5)c4)CC3)CC2)CC1`: the IC50 in [1] is given as 169 nM.

With `O=C(c1cc(-c2ccccc2)nc(-c2ccccc2)c1)N1CCN(C2CCN(C(=O)N3CCCCC3)CC2)CC1`, the IC50 in [1] is reported as 434 nM.

Take `O=C(c1c2ccccc2cc2ccccc12)N1CCC(N2CCC[C@@H](C(=O)N3CCOCC3)C2)CC1`: the IC50 in data set [3] turned out to be 456 nM; in data set [1] it was 116 nM; in data set [5], 194 nM; in [6] it was 840 nM. Besides, in data set [4], the remaining at 0.25 h, 5 µM is 52%.

`O=C(c1c2ccccc2cc2ccccc12)N1CCN(C2CCN(C(=O)N3CCOCC3)CC2)CC1` showed a half-maximal inhibitory concentration (IC50) in [1] of 239 nM.

`CNC(=O)N1CCC(C(=O)N2CCC(N3CCN(C(=O)c4cc(-c5ccccc5)nc(-c5ccccc5)c4)CC3)CC2)CC1` registered an IC50 in data set [1] of 95 nM.

In turn, `O=C(c1c2ccccc2cc2ccccc12)N1CCN(C2CCN(C(=O)N3CCCCC3)CC2)CC1` displayed an IC50 in data set [1] of 121 nM.

Regarding `CC(=O)N1CCC(C(=O)N2CCC(N3CCN(C(=O)c4cc(-c5ccccc5)nc(-c5ccccc5)c4)CC3)CC2)CC1`, the Activity in data set [2] came to 148%. For the same compound, in data set [1], the IC50 came to 126 nM. Also, the “inhibition (INH)” value in data set [6] is listed as 72%.

`COC(=O)N1CCC(C(=O)N2CCC(N3CCN(C(=O)c4cc(-c5ccccc5)nc(-c5ccccc5)c4)CC3)CC2)CC1` yielded an IC50 in [1] of 102 nM.

For `O=C(c1c2ccccc2cc2ccccc12)N1CCN(C2CCN(C(=O)C3CCCCC3)CC2)CC1`, the IC50 in data set [1] amounted to 91 nM.

Take `O=C(c1ccco1)N1CCC(N2CCN(C(=O)c3c4ccccc4cc4ccccc34)CC2)CC1`: the IC50 in data set [1] stood at 161 nM.

As for `CS(=O)(=O)N1CCC(C(=O)N2CCC(N3CCN(C(=O)c4cc(-c5ccccc5)nc(-c5ccccc5)c4)CC3)CC2)CC1`, in data set [1], the IC50 was found to be 248 nM.

Consider `CC(=O)N1CCC(C(=O)N2CCC(N3CCN(C(=O)c4cc(-c5ccc(C)cc5)nc(-c5ccc(C)cc5)c4)CC3)CC2)CC1`, for which the IC50 in [3] was found to be 101 nM; in data set [1], 76 nM; in data set [5], 23 nM; in data set [6], 340 nM. The same compound displayed an Activity in data set [2] of 176%. A half-maximal effect in [2] (Homo sapiens, HepG2, 48 h) (EC50) was put at 580 nM. Besides, the Tmax (usually the time from dosing to the highest level) in data set [7] amounted to 4 h. In addition, in [8], the AUC (as a rule, the area under the concentration-time curve, a measure of exposure) worked out at 1000 ng·h/mL. The results for the remaining at 0.25 h, 5 µM in data set [4] and in [9] were 87% and 96%, respectively. Moreover, the concentration in data set [10] peaked (Cmax) at 107 ng/mL. Also, the “inhibition (INH)” value in data set [6] is 77%.

In [1], `O=C(c1cc(-c2ccccc2)nc(-c2ccccc2)c1)N1CCN(C2CCN(C(=O)N3CCOCC3)CC2)CC1` returned an IC50 of 869 nM.

The compound `O=C(c1ccccc1)N1CCC(N2CCN(C(=O)c3cc(-c4ccccc4)nc(-c4ccccc4)c3)CC2)CC1` came in with an IC50 in [1] of 693 nM.

Turning to `CCC(=O)N1CCC(C(=O)N2CCC(N3CCN(C(=O)c4cc(-c5ccccc5)nc(-c5ccccc5)c4)CC3)CC2)CC1`, the IC50 in [1] was 115 nM.

Compound `CN(C)C(=O)N1CCC(C(=O)N2CCC(N3CCN(C(=O)c4cc(-c5ccccc5)nc(-c5ccccc5)c4)CC3)CC2)CC1` showed an IC50 in data set [1] of 169 nM.

`O=C(Cc1ccccc1)N1CCC(N2CCN(C(=O)c3c4ccccc4cc4ccccc34)CC2)CC1` registered an IC50 in data set [1] of 2112 nM.

With `O=C(CO)N1CCC(C(=O)N2CCC(N3CCN(C(=O)c4cc(-c5ccccc5)nc(-c5ccccc5)c4)CC3)CC2)CC1`, the IC50 in data set [1] came out at 102 nM.

`COc1ccc(-c2cc(C(=O)N3CCN(C4CCN(C(=O)C5CCN(C(C)=O)CC5)CC4)CC3)cc(-c3ccc(OC)cc3)n2)cc1` returned an Activity in [2] of 167%. In [1], the IC50 was 68 nM. For the same compound, in data set [6], the “inhibition (INH)” value worked out at 77%.

Turning to `CC(=O)N1CCC(C(=O)N2CCC(N3CCN(C(=O)c4cc(-c5ccc(O)cc5)nc(-c5ccc(O)cc5)c4)CC3)CC2)CC1`, the Activity in data set [2] came to 123%. This compound also had an IC50 in [1] of 52 nM. The “inhibition (INH)” value in data set [6] is 29%.

As to `CO[C@H]1CC[C@H](C(=O)N2CCC(N3CCN(C(=O)c4cc(-c5ccccc5)nc(-c5ccccc5)c4)CC3)CC2)CC1`, in [1], the IC50 was 155 nM.

In data set [1], `CC(C)OC(=O)N1CCC(C(=O)N2CCC(N3CCN(C(=O)c4cc(-c5ccccc5)nc(-c5ccccc5)c4)CC3)CC2)CC1` yielded an IC50 of 411 nM.

`O=C(c1c2ccccc2cc2ccccc12)N1CCN(C2CCN(C(=O)C3CCCC3)CC2)CC1` returned an IC50 in data set [1] of 95 nM.
